Data: ChEMBL document CHEMBL1137851, “2-Substituted benzoxazinone analogues as anti-human coronavirus (anti-HCoV) and ICAM-1 expression inhibition agents” (Bioorg Med Chem Lett, 2004)
In brackets after ≈: the same amount, converted by molar mass. Numbered stars: 1 amine (or outer) side, 2 acyl side, 3 side chain; on linkers, the order of the positions; unused ones are H or OH. Bridge positions count the residues as written; N and C are the ends. Square brackets hold non-standard residues; d marks the D form. Peptide text beside a SMILES is read from it. I, II: the chains in the order shown. Actinocin(1to9) = Cc1c2oc3c(C)ccc(C(=O)[*:2])c3nc-2c(C(=O)[*:1])c(N)c1=O; NMeV = CN[C@H](C(=O)O)C(C)C; Sar = CNCC(=O)O

Tests used:
MRC5 [1] = assay: inhibitory concentration against anti-human coronavirus (HCoV) was determined in MRC-5 cells (human fibroblasts); type: functional, cell-based
Outline: (§1)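 MRC-5 human fibroblasts (1.0×10^5 cells/mL in 3% FBS-DMEM) seeded and held 24 h at 37 °C, then infected with HCoV strain 229E at 20 TCID₅₀/well for 2 h at 37 °C. Compound added afterwards at various concentrations, in triplicate. Cell viability read by XTT after 4 days at 37 °C. Actinomycin D served as positive control.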

[2] = Effective dose for inhibition of intercellular adhesion molecule 1 (ICAM 1) expression; type: functional
MRC5 [3] = assay: inhibitory concentration against anti-human coronavirus (HCoV) was determined in MRC-5 cells (human fibroblasts); Inactive; type: functional, cell-based; outline: as §1

| Compound | IC50 (MRC5 [1]) [µg/mL] | ED50 [2] [µg/mL] | IC50 (MRC5 [3]) |
| --- | --- | --- | --- |
| COc1cccc2c(=O)oc(-c3ccc(Br)cc3)nc12 | 6.08 (≈ 18.3 µM) | 1 (≈ 3.01 µM) |  |
| O=c1oc(-c2ccccc2Br)nc2c1ccc1ccccc12 |  |  | Not Active |
| O=c1oc(-c2ccccc2Cl)nc2c1ccc1ccccc12 |  |  | Not Active |
| COc1cccc2c(=O)oc(-c3ccccc3Cl)nc12 | 5.79 (≈ 20.1 µM) |  |  |
| COc1cccc2c(=O)oc(-c3cccc(Cl)c3)nc12 | 5.06 (≈ 17.6 µM) |  |  |
| Cc1c2oc3c(C)ccc(C(=O)N[C@@H]4C(=O)N[C@H](C(C)C)C(=O)N5CCC[C@H]5C(=O)N(C)CC(=O)N(C)[C@@H](C(C)C)C(=O)O[C@@H]4C)c3nc-2c(C(=O)N[C@@H]2C(=O)N[C@H](C(C)C)C(=O)N3CCC[C@H]3C(=O)N(C)CC(=O)N(C)[C@@H](C(C)C)C(=O)O[C@@H]2C)c(N)c1=O [DACTINOMYCIN] (I: T[dV]P[Sar][NMeV] / II: T[dV]P[Sar][NMeV]; ester I:1-I:C, II:1-II:C; linker I:N-II:N via Actinocin(1to9)) | 0.02 (≈ 0.0159 µM) |  |  |
| COc1cccc2c(=O)oc(-c3ccccc3)nc12 | 6.83 (≈ 27 µM) |  |  |
| O=c1oc(-c2ccccc2F)nc2c1ccc1ccccc12 |  |  | Not Active |
| COc1cccc2c(=O)oc(-c3ccc(Cl)cc3)nc12 | 7.59 (≈ 26.4 µM) | 0.5 (≈ 1.74 µM) |  |
| COc1cccc2c(=O)oc(-c3ccccc3F)nc12 | 1.92 (≈ 7.08 µM) |  |  |
| COc1cccc2c(=O)oc(-c3ccccc3Br)nc12 |  |  | Not Active |
